Test results reported in ChEMBL document CHEMBL4196006, “Aryl thiosemicarbazones for the treatment of trypanosomatidic infections” (Eur J Med Chem, 2018).
The source made the active and inactive calls. The rule behind the calls is not given here.

Key:
CYP1A2 = target: T1, CYP1A2 (Homo sapiens, UniProt P05177); experiment: Inhibition of human microsomal CYP1A2 expressed in baculovirus infected BTI-TN-5B1-4 cells at 10 uM incubated for 30 mins by luciferase assay relative to control; assay type: ADME
T1 sequence (P05177 whole entry): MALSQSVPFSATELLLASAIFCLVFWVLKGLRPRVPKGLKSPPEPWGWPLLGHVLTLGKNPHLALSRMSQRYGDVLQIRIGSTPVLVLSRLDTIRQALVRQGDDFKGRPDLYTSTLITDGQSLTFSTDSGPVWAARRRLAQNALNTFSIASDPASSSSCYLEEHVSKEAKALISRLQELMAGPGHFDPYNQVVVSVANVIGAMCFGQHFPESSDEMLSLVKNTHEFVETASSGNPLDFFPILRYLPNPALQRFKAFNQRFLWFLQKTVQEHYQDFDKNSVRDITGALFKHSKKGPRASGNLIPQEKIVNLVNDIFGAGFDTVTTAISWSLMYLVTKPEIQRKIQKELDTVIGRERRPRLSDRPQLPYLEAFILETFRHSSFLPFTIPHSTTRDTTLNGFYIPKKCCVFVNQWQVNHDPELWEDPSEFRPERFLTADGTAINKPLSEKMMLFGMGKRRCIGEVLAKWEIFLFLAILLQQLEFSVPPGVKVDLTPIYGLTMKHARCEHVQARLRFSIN
Procedure, shortened: (§1)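 CYP1A2, 2C9, 2C19, 2D6 and 3A4 in microsomes from baculovirus-infected insect cells, each with a P450-Glo luminogenic substrate. Inhibition read as loss of light; single-point at 10 μM, triplicate.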

[1] = Cytotoxicity against human 786-O cells assessed as inhibition of mitochondrial viability at 10 uM after 6 hrs by CMXRos staining based assay relative to control; assay type: cell-based, 786-0; settings: read-out: INH
Procedure, shortened: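 Mitochondrial toxicity monitored by MitoTracker Red CMXRos uptake and high-content imaging; compound at 10 μM, triplicate.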

hERG (KCNH2) = hERG (KCNH2) (Homo sapiens, UniProt Q12809); experiment: Inhibition of human ERG at 10 uM incubated for 2 hrs by fluorescence polarisation assay relative to control
CYP2D6 = CYP2D6 (Homo sapiens, UniProt P10635); experiment: Inhibition of human microsomal CYP2D6 expressed in baculovirus infected BTI-TN-5B1-4 cells at 10 uM incubated for 30 mins by luciferase assay relative to control; assay type: ADME; procedure, shortened: as §1
Aurora kinase B = Aurora kinase B (Homo sapiens, UniProt Q96GD4); experiment: Inhibition of recombinant full-length human aurora B kinase expressed in baculovirus system at 10 uM using MBP as substrate incubated for 45 mins by ADP-glo kinase assay; settings: probe MBP
Procedure, shortened: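 Aurora B activity measured as ADP formation via coupled luciferase ADP-Glo luminescence; single-point at 10 μM, triplicate.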

[2] = Cytotoxicity against human A549 cells assessed as growth inhibition at 10 uM after 48 hrs by CellTiter-Glo assay relative to control; values are per cent of control; settings: A549 cells
[3] = Cytotoxicity against human THP1 cells assessed as viable cells at 100 uM after 72 hrs by MTT assay relative to control; assay type: cell-based, THP-1; settings: read-out: Activity
Procedure, shortened: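 THP-1-derived macrophages exposed to compounds for 72 h, tested at 100 μM or in dose-response; viability read by MTT colorimetric assay.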

Trypanosoma cruzi = experiment: Antitrypanosomal activity against Trypanosoma cruzi amastigote form infected in human U2OS cells assessed as parasite growth inhibition at 50 uM after 72 hrs relative to control; assay type: functional; settings: for inhibition of growth at 50 µM: read-out: GI
Procedure, shortened: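 U2OS monolayers grown for 24 h, then infected with tissue-derived trypomastigotes of T. cruzi Y strain. Compounds were added 24 h after infection at 50 μM (single-point) or in dose-response, with 72 h exposure. Plates were fixed, stained and analysed by high-content imaging; activity was normalized to infected and non-infected controls. Means of at least two experiments; benznidazole as reference.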

[4] = target: T2, Pteridine reductase 1 (Leishmania major) (UniProt Q01782); experiment: Inhibition of Leishmania major PTR1 at 50 uM using H2B as substrate in presence of NADPH by photometric analysis relative to control
T2 sequence (whole entry): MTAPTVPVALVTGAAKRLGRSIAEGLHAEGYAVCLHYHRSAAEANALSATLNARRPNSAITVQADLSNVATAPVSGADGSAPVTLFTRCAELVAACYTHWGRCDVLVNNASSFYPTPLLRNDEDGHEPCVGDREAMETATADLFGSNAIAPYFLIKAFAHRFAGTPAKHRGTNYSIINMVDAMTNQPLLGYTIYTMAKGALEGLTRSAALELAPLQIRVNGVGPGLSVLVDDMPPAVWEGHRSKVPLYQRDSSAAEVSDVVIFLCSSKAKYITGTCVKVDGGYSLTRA

[5] = Cytotoxicity against human U2OS cells assessed as viable cells at 50 uM after 72 hrs by MTT assay relative to control; assay type: cell-based; settings: read-out: Activity
Trypanosoma brucei [6] = experiment: Antitrypanosomal activity against Trypanosoma brucei Lister 427 bloodstream form at 10 uM after 72 hrs by resazurin dye-based assay relative to control; assay type: functional
[7] = Cytotoxicity against human WI38 cells assessed as growth inhibition at 10 uM after 48 hrs by CellTiter-Glo assay relative to control; values are per cent of control; settings: WI38 cells
CYP2C9 = CYP2C9 (Homo sapiens, UniProt P11712); experiment: Inhibition of human microsomal CYP2C9 expressed in baculovirus infected BTI-TN-5B1-4 cells at 10 uM incubated for 30 mins by luciferase assay relative to control; assay type: ADME; procedure, shortened: as §1
Trypanosoma brucei [8] = experiment: Antitrypanosomal activity against Trypanosoma brucei Lister 427 bloodstream form assessed as parasite growth inhibition at 50 uM after 72 hrs by SYBR Green assay relative to control; assay type: functional; settings: for inhibition of growth at 50 µM: Lister 427, 72 h, read-out: GI
Leishmania infantum = experiment: Antileishmanial activity against Leishmania infantum amastigote form assessed as parasite growth inhibition at 50 uM after 72 hrs by steady-Glo reagent based assay relative to control; assay type: functional; settings: for inhibition of growth at 50 µM: read-out: GI
Procedure, shortened: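 Intramacrophage L. infantum amastigotes in THP-1-derived macrophages, tested at 50 μM or in dose-response. Plates held 72 h at 37 °C, 5% CO2. Medium was replaced by PBS, macrophages lysed, and parasites read by Steady-Glo luminescence. High-content imaging gave host cell number, infection ratio (infected/total cells) and parasites per infected cell. Values are means of at least two independent experiments.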

Trypanosoma brucei [9] = experiment: Potentiation of methotrexate-induced antitrypanosomal activity against Trypanosoma brucei Lister 427 bloodstream form at 10 uM after 72 hrs by resazurin dye-based assay relative to control; assay type: functional
[10] = target: T3, Pteridine reductase, putative (Trypanosoma brucei) (UniProt Q581W1); experiment: Inhibition of Trypanosoma brucei PTR1 at 50 uM using H2B as substrate in presence of NADPH by photometric analysis relative to control
T3 sequence (whole entry): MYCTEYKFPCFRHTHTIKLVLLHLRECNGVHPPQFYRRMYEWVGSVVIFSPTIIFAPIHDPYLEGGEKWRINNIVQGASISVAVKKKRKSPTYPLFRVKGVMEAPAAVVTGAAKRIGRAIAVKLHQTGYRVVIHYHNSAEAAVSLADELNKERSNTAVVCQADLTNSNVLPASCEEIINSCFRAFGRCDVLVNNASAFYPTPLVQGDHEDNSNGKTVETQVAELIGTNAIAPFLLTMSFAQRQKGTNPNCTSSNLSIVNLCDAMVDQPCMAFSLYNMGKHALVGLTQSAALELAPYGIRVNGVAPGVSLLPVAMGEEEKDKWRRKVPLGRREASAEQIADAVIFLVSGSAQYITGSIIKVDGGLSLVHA

CYP3A4 = CYP3A4 (Homo sapiens, UniProt P08684); experiment: Inhibition of human microsomal CYP3A4 expressed in baculovirus infected BTI-TN-5B1-4 cells at 10 uM incubated for 30 mins by luciferase assay relative to control; assay type: ADME; procedure, shortened: as §1
CYP2C19 = CYP2C19 (Homo sapiens, UniProt P33261); experiment: Inhibition of human microsomal CYP2C19 expressed in baculovirus infected BTI-TN-5B1-4 cells at 10 uM incubated for 30 mins by luciferase assay relative to control; assay type: ADME; procedure, shortened: as §1
Trypanosoma brucei [11] = experiment: Potentiation of methotrexate-induced antitrypanosomal activity against Trypanosoma brucei Lister 427 bloodstream form at 10 uM after 72 hrs by resazurin dye-based assay; assay type: functional

CYP3A4, sequence (P08684 whole entry): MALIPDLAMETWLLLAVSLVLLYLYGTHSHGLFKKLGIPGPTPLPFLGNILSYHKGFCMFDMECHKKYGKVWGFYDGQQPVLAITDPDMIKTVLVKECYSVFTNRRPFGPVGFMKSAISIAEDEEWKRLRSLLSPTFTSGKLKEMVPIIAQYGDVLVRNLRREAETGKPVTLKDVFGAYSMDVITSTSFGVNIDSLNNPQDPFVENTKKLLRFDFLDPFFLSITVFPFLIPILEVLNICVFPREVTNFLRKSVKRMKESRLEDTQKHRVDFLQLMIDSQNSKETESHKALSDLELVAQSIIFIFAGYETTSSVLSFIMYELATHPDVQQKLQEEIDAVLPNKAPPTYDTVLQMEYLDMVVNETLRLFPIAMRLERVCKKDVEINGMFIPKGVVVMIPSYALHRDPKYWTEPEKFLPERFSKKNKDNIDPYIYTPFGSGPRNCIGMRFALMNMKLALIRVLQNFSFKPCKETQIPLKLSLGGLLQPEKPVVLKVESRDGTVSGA
CYP2D6, sequence (P10635 whole entry): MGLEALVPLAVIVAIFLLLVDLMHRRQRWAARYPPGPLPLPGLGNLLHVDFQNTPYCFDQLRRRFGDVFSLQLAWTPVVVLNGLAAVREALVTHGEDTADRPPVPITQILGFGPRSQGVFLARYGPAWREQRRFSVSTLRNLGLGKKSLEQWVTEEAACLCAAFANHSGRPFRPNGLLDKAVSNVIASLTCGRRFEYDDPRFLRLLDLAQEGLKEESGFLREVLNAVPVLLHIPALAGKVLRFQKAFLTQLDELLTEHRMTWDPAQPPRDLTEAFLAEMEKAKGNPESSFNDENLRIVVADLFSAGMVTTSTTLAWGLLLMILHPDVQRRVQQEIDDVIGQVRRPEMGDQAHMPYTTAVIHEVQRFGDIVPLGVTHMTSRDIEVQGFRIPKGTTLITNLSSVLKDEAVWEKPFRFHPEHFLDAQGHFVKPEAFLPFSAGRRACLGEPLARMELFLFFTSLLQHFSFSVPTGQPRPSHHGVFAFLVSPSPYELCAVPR
CYP2C19, sequence (P33261 whole entry): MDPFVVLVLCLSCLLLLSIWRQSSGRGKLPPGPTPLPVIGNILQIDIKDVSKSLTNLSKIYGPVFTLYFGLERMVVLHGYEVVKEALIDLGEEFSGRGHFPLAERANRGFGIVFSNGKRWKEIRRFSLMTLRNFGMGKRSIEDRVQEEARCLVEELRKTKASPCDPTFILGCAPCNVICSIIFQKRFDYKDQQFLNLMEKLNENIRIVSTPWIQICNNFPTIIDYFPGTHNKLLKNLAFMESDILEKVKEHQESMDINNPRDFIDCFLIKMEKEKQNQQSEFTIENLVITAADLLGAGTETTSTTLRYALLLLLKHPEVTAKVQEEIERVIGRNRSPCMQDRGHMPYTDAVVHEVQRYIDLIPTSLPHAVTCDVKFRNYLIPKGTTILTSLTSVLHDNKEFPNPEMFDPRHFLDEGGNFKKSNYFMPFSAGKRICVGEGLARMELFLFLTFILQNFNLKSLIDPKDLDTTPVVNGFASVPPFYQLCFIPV
CYP2C9, sequence (P11712 whole entry): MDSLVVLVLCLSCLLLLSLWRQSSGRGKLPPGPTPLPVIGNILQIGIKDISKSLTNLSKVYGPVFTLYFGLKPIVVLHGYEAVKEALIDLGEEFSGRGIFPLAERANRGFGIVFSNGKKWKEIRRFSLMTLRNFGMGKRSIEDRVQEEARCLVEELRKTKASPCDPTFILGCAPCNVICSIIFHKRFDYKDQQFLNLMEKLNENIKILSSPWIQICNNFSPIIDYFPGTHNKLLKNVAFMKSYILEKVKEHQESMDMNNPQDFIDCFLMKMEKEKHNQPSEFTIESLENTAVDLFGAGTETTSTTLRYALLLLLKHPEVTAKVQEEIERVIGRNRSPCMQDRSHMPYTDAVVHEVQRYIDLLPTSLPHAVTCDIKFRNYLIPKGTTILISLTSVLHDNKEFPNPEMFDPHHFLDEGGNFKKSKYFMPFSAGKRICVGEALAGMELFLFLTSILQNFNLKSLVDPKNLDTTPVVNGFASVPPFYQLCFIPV
Aurora kinase B, sequence (Q96GD4 whole entry): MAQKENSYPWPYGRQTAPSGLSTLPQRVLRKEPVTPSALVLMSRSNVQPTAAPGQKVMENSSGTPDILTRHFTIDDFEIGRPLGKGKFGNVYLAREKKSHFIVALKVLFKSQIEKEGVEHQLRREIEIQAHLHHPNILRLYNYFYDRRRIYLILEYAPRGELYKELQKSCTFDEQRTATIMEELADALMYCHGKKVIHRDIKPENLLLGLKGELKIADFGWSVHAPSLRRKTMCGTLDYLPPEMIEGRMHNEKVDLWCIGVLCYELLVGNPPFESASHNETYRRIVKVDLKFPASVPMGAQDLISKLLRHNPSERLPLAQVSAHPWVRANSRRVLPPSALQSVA
hERG (KCNH2), sequence (Q12809 whole entry): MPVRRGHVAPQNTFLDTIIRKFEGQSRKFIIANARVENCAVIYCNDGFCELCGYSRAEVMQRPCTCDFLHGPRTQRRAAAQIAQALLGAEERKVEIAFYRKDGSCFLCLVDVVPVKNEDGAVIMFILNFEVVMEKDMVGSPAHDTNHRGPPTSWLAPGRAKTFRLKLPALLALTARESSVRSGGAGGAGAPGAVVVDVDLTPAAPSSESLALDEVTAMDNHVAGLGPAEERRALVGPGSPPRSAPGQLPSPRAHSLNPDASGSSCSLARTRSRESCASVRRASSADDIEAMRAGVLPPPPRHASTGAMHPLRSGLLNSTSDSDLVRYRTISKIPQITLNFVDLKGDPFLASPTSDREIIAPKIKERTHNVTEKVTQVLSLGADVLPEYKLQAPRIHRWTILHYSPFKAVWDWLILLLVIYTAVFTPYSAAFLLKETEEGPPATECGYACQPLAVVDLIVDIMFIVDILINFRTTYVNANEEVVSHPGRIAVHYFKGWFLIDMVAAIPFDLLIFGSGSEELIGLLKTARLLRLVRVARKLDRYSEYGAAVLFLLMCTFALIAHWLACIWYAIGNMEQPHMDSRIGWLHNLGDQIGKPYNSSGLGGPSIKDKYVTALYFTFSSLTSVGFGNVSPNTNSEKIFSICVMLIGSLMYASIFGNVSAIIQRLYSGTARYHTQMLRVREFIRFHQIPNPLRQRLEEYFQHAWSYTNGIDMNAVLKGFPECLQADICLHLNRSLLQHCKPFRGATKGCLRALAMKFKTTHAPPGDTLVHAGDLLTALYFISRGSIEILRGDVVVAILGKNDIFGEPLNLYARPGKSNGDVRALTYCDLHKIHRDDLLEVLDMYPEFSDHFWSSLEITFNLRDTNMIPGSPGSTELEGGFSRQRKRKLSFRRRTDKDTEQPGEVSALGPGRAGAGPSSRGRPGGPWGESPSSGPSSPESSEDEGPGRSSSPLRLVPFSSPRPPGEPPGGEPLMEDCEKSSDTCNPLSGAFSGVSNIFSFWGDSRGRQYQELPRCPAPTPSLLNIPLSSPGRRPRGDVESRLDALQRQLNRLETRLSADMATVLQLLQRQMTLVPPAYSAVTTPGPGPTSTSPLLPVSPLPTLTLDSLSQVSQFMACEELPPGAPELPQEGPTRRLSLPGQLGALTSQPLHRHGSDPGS

SMILES | inhibition at 0.5 h, 10 µM (CYP1A2) | cytotoxicity at 6 h, 10 µM [1] | inhibition at 2 h, 10 µM (hERG (KCNH2)) | inhibition at 0.5 h, 10 µM (CYP2D6) | inhibition at 0.75 h, 10 µM (Aurora kinase B) | cell growth (% of control) at 48 h, 10 µM [2] | viability at 72 h, 100 µM [3] | inhibition of growth at 50 µM (Trypanosoma cruzi) | inhibition [4] | viability at 72 h, 50 µM [5] | Activity (Trypanosoma brucei [6]) | cell growth (% of control) at 48 h, 10 µM [7] | inhibition at 0.5 h, 10 µM (CYP2C9) | inhibition of growth at 50 µM (Leishmania infantum) | Activity (Trypanosoma brucei [9]) | inhibition [10] | inhibition at 0.5 h, 10 µM (CYP3A4) | inhibition at 0.5 h, 10 µM (CYP2C19) | PF (Trypanosoma brucei [11]) | growth inhibition (GI) (Trypanosoma brucei [8]) | other results
NC(=S)N/N=C/c1cccc(-c2ccc3c(c2)OCO3)c1 | 101% | 15.7% | 9.13% | 76.9% | -3.81% | 111% | 2.61% | 71.3% | 0.33% | 81.5% | 38.67% | 91.9% | 45.3% | 46.9% | 96.33% | 0.16% | 69.7% | 48.4% | 1.53 |  | inhibition of growth at 50 µM (Trypanosoma brucei [8]): 61.8%
C/C(=N\NC(N)=S)c1ccc(O)cc1 | -0.75% | 5.9% | 3.53% | -24.5% | -0.05% | 126% | 72.2% | 37% | 7.77% | 90.2% | 14.83% | 101% | -9.01% | 23.9% | 87.83% | 26.2% | -4.7% | -63.9% | 2.25 | inactive | 
N/C(S)=N/N=C/c1ccc(Cl)c(Cl)c1 | 76.8% | 5.87% | -9.32% | 27.3% | -9.56% | 100% | 56.4% | 23.1% | 9.38% | 101% | 37.33% | 107% | 24.3% | 17.6% | 84% | inactive | -10.6% | -14.9% | 1.36 | inactive | 
NC(=S)N/N=C/C(O)C(O)C(O)CO (stereo not given) | -13.2% | -1.92% | -11.1% | -54.5% | -7.51% | 129% | 67.6% |  | 4.38% | 146% | 0.5% | 95.7% | -19.7% |  | 16.17% | 1.7% | -27.9% | -35.1% | 0.65 | inactive | growth inhibition (GI) (Trypanosoma cruzi): inactive; growth inhibition (GI) (Leishmania infantum): inactive
C/C(=N\NC(N)=S)c1ccc(N)cc1 | 11.5% | -5.04% | 6.38% | -13.1% | -14.2% | 141% | 95.2% | 51.8% | 2.62% | 113% | 4.67% | 83.1% | 7.46% | 9.54% | 75.17% | 10.2% | -4.06% | -20.7% | 2.6 | inactive | 
Cc1ccsc1/C=N/NC(N)=S | 38.3% | 2.15% | -5.98% | 8.57% | -5.27% | 91.9% | 76% | 24.9% | 1.75% | 95.8% | 8.33% | 85.4% | 4.24% | 8.28% | 34.17% | inactive | -8.16% | -20.7% | 1.05 |  | inhibition of growth at 50 µM (Trypanosoma brucei [8]): 17.3%
N/C(S)=N/N=C/c1ccc([N+](=O)[O-])cc1 | 11.6% | 0.08% | 4.43% | -16.9% | -9.68% | 128% | 75.6% | 40.1% | 7.99% | 85.6% | 8.17% | 122% | -3.66% | 19% | 36.33% | 3.76% | 8.17% | -38.4% | 1.12 | inactive | 
